According to publication PMC10401071 (Cancer Discovery, 2023):
Where two headings read alike, the source gives them in different places.

Type: in vivo, human
Procedure, shortened: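 Adults with advanced solid tumours (ECOG 0–1; TP53 wild-type or unknown) received oral test compound on day 1 of 21-day cycles or days 1 and 8 of 28-day cycles, until progression or unacceptable toxicity. Antiemetic prophylaxis followed guidelines. AE incidence and severity were graded per NCI CTCAE v5.0 and summarised descriptively.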

Cc1c(C(=O)O)ccc2c3n(nc12)[C@@H]1[C@H](C3)N(CC2CC2)[C@@]2(C(=O)Nc3cc(Cl)ccc32)[C@H]1c1cccc(Cl)c1F [brigimadlin]
Any AE (All patients (N = 54)): 54 (100.0) n (%)
Any AE (any cause) leading to study drug discontinuation (All patients (N = 54)): 3 (5.6) n (%)
Any AE (any cause) leading to study drug dose reduction (All patients (N = 54)): 19 (35.2) n (%)
Any TRAE (All patients (N = 54)): 50 (92.6) n (%)
Any grade ≥3 AE (All patients (N = 54)): 33 (61.1) n (%)
Any grade ≥3 TRAE (All patients (N = 54)): 25 (46.3) n (%)
Serious AEs (any cause) (All patients (N = 54)): 18 (33.3) n (%)
TRAE Alopecia, All grades (All patients (N = 54)): 12 (22.2) n (%)
TRAE Alopecia, Grade ≥3 (All patients (N = 54)): 0 n (%)
TRAE Anemia, All grades (All patients (N = 54)): 16 (29.6) n (%)
TRAE Anemia, Grade ≥3 (All patients (N = 54)): 5 (9.3) n (%)
TRAE Decreased appetite, All grades (All patients (N = 54)): 17 (31.5) n (%)
TRAE Decreased appetite, Grade ≥3 (All patients (N = 54)): 0 n (%)
TRAE Decreased lymphocyte count, All grades (All patients (N = 54)): 7 (13.0) n (%)
TRAE Decreased lymphocyte count, Grade ≥3 (All patients (N = 54)): 4 (7.4) n (%)
TRAE Decreased weight, All grades (All patients (N = 54)): 4 (7.4) n (%)
TRAE Decreased weight, Grade ≥3 (All patients (N = 54)): 0 n (%)
TRAE Decreased white blood cell count, All grades (All patients (N = 54)): 13 (24.1) n (%)
TRAE Decreased white blood cell count, Grade ≥3 (All patients (N = 54)): 7 (13.0) n (%)
TRAE Diarrhea, All grades (All patients (N = 54)): 16 (29.6) n (%)
TRAE Diarrhea, Grade ≥3 (All patients (N = 54)): 0 n (%)
TRAE Dysgeusia, All grades (All patients (N = 54)): 10 (18.5) n (%)
TRAE Dysgeusia, Grade ≥3 (All patients (N = 54)): 0 n (%)
TRAE Fatigue, All grades (All patients (N = 54)): 25 (46.3) n (%)
TRAE Fatigue, Grade ≥3 (All patients (N = 54)): 1 (1.9) n (%)
TRAE Gastroesophageal reflux disease, All grades (All patients (N = 54)): 5 (9.3) n (%)
TRAE Gastroesophageal reflux disease, Grade ≥3 (All patients (N = 54)): 0 n (%)
TRAE Increased alanine aminotransferase, All grades (All patients (N = 54)): 3 (5.6) n (%)
TRAE Increased alanine aminotransferase, Grade ≥3 (All patients (N = 54)): 0 n (%)
TRAE Increased aspartate aminotransferase, All grades (All patients (N = 54)): 5 (9.3) n (%)
TRAE Increased aspartate aminotransferase, Grade ≥3 (All patients (N = 54)): 0 n (%)
TRAE Nausea, All grades (All patients (N = 54)): 40 (74.1) n (%)
TRAE Nausea, Grade ≥3 (All patients (N = 54)): 4 (7.4) n (%)
TRAE Neutropenia, All grades (All patients (N = 54)): 16 (29.6) n (%)
TRAE Neutropenia, Grade ≥3 (All patients (N = 54)): 13 (24.1) n (%)
TRAE Thrombocytopenia, All grades (All patients (N = 54)): 24 (44.4) n (%)
TRAE Thrombocytopenia, Grade ≥3 (All patients (N = 54)): 14 (25.9) n (%)
TRAE Vomiting, All grades (All patients (N = 54)): 28 (51.9) n (%)
TRAE Vomiting, Grade ≥3 (All patients (N = 54)): 1 (1.9) n (%)
patients with neutropenia leading to dose reduction (D1D8q4w): four
patients with thrombocytopenia leading to dose reduction (D1D8q4w): four
serious AE thrombocytopenia (D1D8q4w): three
Any AE (D1D8q4w (n = 25)): 25 (100.0) n (%)
Any AE (any cause) leading to study drug discontinuation (D1D8q4w (n = 25)): 1 (4.0) n (%)
Any AE (any cause) leading to study drug dose reduction (D1D8q4w (n = 25)): 8 (32.0) n (%)
Any TRAE (D1D8q4w (n = 25)): 23 (92.0) n (%)
Any grade ≥3 AE (D1D8q4w (n = 25)): 12 (48.0) n (%)
Any grade ≥3 TRAE (D1D8q4w (n = 25)): 8 (32.0) n (%)
Serious AEs (any cause) (D1D8q4w (n = 25)): 9 (36.0) n (%)
TRAE Alopecia, All grades (D1D8q4w (n = 25)): 6 (24.0) n (%)
TRAE Alopecia, Grade ≥3 (D1D8q4w (n = 25)): 0 n (%)
TRAE Anemia, All grades (D1D8q4w (n = 25)): 4 (16.0) n (%)
TRAE Anemia, Grade ≥3 (D1D8q4w (n = 25)): 2 (8.0) n (%)
TRAE Decreased appetite, All grades (D1D8q4w (n = 25)): 7 (28.0) n (%)
TRAE Decreased appetite, Grade ≥3 (D1D8q4w (n = 25)): 0 n (%)
TRAE Decreased lymphocyte count, All grades (D1D8q4w (n = 25)): 2 (8.0) n (%)
TRAE Decreased lymphocyte count, Grade ≥3 (D1D8q4w (n = 25)): 1 (4.0) n (%)
TRAE Decreased weight, Grade ≥3 (D1D8q4w (n = 25)): 0 n (%)
TRAE Decreased white blood cell count, All grades (D1D8q4w (n = 25)): 4 (16.0) n (%)
TRAE Decreased white blood cell count, Grade ≥3 (D1D8q4w (n = 25)): 2 (8.0) n (%)
TRAE Diarrhea, All grades (D1D8q4w (n = 25)): 8 (32.0) n (%)
TRAE Diarrhea, Grade ≥3 (D1D8q4w (n = 25)): 0 n (%)
TRAE Dysgeusia, All grades (D1D8q4w (n = 25)): 5 (20.0) n (%)
TRAE Dysgeusia, Grade ≥3 (D1D8q4w (n = 25)): 0 n (%)
TRAE Fatigue, All grades (D1D8q4w (n = 25)): 10 (40.0) n (%)
TRAE Fatigue, Grade ≥3 (D1D8q4w (n = 25)): 0 n (%)
TRAE Gastroesophageal reflux disease, All grades (D1D8q4w (n = 25)): 3 (12.0) n (%)
TRAE Gastroesophageal reflux disease, Grade ≥3 (D1D8q4w (n = 25)): 0 n (%)
TRAE Increased alanine aminotransferase, All grades (D1D8q4w (n = 25)): 0 n (%)
TRAE Increased alanine aminotransferase, Grade ≥3 (D1D8q4w (n = 25)): 0 n (%)
TRAE Increased aspartate aminotransferase, All grades (D1D8q4w (n = 25)): 1 (4.0) n (%)
TRAE Increased aspartate aminotransferase, Grade ≥3 (D1D8q4w (n = 25)): 0 n (%)
TRAE Nausea, All grades (D1D8q4w (n = 25)): 19 (76.0) n (%)
TRAE Nausea, Grade ≥3 (D1D8q4w (n = 25)): 0 n (%)
